From PubChem BioAssay
TDP2 inh: blocks human TDP2 phosphodiesterase activity | O95551 | recombinant TDP2, T5PNP hydrolysis, p-nitrophenol absorbance 415 nm | inhibition, % at 12.8 µM | 370,000 tested, 0.34% active | AID 720702;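 active = inhibition above the mean of all tested compounds plus 3 SD, set per campaign, cut at about 25% in these data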;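 also: 0% = DMSO with enzyme and 100% = buffer with substrate but no TDP2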
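Assay system: recombinant human TDP2 / Reagent: T5PNP substrate at 5 mM, a TopII-DNA adduct mimic / Measured by: epi absorbance from released p-nitrophenol / Evaluation: % inhibition relative to enzyme-containing and enzyme-free wells / Control set: enzyme-free and DMSO wells / Replicates: each compound tested once, singlicate / Schedule: enzyme reaction with compound for 2 h at 37 °C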
MBD2 inh: MBD2-methylated oligo binding inhibition; 370,000 tested, 0.31% active; Q9UBB5; inhibition, % at 4.4 µM; TR-FRET, MBD2 binding to methylated oligonucleotide; in the data active = inhibition above about 13%
Target sequence (Q9UBB5 whole entry, looked up): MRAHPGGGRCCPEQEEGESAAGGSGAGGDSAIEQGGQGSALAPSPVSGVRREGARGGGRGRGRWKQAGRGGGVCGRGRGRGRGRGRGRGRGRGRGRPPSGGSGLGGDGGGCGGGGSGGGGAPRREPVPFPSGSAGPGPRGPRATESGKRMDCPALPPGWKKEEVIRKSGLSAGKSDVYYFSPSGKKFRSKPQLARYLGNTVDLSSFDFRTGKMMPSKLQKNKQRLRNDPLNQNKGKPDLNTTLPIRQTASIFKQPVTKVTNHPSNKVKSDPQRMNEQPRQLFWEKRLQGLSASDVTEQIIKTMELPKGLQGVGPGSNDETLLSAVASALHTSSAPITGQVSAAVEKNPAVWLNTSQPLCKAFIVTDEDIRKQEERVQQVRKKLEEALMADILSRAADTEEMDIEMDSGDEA
UHRF1 binding: human UHRF1 methylated DNA binding inhibitors. 370,000 tested, 0.75% active. inhibition, % at 4.4 µM. UHRF1 binding to methylated oligo, TR-FRET; in the data active = inhibition above about 21%;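 also: UHRF1 SRA domain binding a hemimethylated CpG hairpin DNA probe; 0% = median of test compound wells and 100% = reference inhibitor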
LEDGF integ inh: blocks HIV-1 LEDGF/p75-dependent DNA integration; TR-FRET IN-LEDGF/p75 DNA integration, Eu/Cy5; inhibition, % at 3.7 µM; 370,000 tested, 0.64% active; AID 743269;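 active = inhibition above the screen-wide mean plus 3 SD, cut at about 13% in these data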;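 also: signal is the Cy5 over europium emission ratio at 671 and 618 nm; 0% = plate median of compound wells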
Tn7 DDE FP: disrupts Tn7 cyclic peptide binding to fibrin D-Dimer-E complex | P02675 | FP displacement of FITC-Tn7 peptide from fibrin DD(E); 0% = median of compound wells per plate | inhibition, % at 8.3 µM | 370,000 tested, 0.13% active;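 active = inhibition above the mean of compounds falling within the control limits plus 3 SD of them, cut at about 14% in these data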;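 also: 0% = plate median of compound wells and 100% = 10 µM Aha-Tn7 peptide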
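Assay system: Human clot-derived fibrin DD(E) complex | Buffer or medium: Tris/NaCl/CaCl2 buffer, pH 7.8 | Repeats: One replicate per compound | Benchmarks: Aha-Tn7 high control | Measure: % inhibition scaled between sample-field median and high-control FP | Schedule: 10 min plus 3 h, room temperature | Signal: Fluorescence polarization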
DDE Tn6 FP inh: DD(E)-Tn6 binding inhibition, primary FP screen; P02675; Fibrin DD(E) TRITC-Tn6 fluorescence polarization displacement; inhibition, % at 8.3 µM; 370,000 tested, 0.21% active;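 active = inhibition above a per-campaign cutoff: mean of compounds within control limits plus 3 SD, cut at about 15% in these data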;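 also: 0% = median of all compound wells on the plate and 100% = blocking peptide control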
Active calls of the source: *; + = active, no number. Shown are actives, neighbours in structure and some others; about 1.9% of the full set was active somewhere.

SMILES	TDP2 inh	MBD2 inh	UHRF1 binding	LEDGF integ inh	Tn7 DDE FP	DDE Tn6 FP inh
CCOC(=O)N1CCN(c2cc(=O)n(-c3ccccc3C)c(=O)[nH]2)CC1	-7	1	-1	0	-2	-1
Cc1ccc(OCC(=O)Nc2ccc(S(=O)(=O)N3CCN(C)CC3)cc2)cc1	5	3	46*	-1	1	-2
Clc1ccccc1C1=CC(c2ccco2)n2ncnc2N1 (centres undefined)	-12	4	6	-3	0	-3
CCSc1nnc(CNc2ccc(C)cc2)n1C	-10	11	24*	0	2	-11
Fc1ccc(Cn2nnnc2CN2CCN(C3CCCCC3)CC2)cc1	-4	-4	48*	0	5	-1
Clc1ccc2nc(CN3CCCCC3)cn2c1	-14	1	27*	4	-9	0
COc1ccc(CCNC(=O)CN(c2cccc([N+](=O)[O-])c2)S(C)(=O)=O)cc1	2	-2	38*	1	-8	-3
COC(=O)c1ccc2nc(-c3ccc(F)cc3)c(Cc3ccsc3)n2c1	-7	6	24*	4	-1	5
O=C(Nc1ccccc1[N+](=O)[O-])NC1CCCCN(Cc2cccc(Cl)c2)C1=O (centres undefined)	3	0	-3	5	4	6
CC1(C)OC(=O)C2=C(CC(CCc3ccccc3)OC2CCc2ccccc2)O1 (centres undefined)	-2	-1	21*	4	6	4
O=C(CCc1ccccc1)N1CCCC(Nc2ccc(F)cc2)C1 (centres undefined)	-7	9	23*	6	0	6
CCCc1cc(-c2n[nH]c(C)c2-c2ccc(C(=O)OCC)o2)c(O)cc1O	-22	3	7	-1	-1	-5
CC1CCN(C(=O)c2ncn3c2C(=O)NC[C@H]3C)CC1	-7	-6	-1	3	5	3
CCOc1ccccc1NC(=O)COC(=O)C1CC1	16	11	23*	2	4	13
O=C(C(=O)N1CCN(C(=O)Cc2ccccc2)CC1)c1cccc(C(F)(F)F)c1	5	-6	58*	2	-3	-6
CCOc1nc(Nc2ccc(OC)c(Cl)c2)nc(OCC)n1	0	3	36*	-5	1	-7
N=c1c(S(=O)(=O)c2ccccc2)cc2c(=O)n3ccccc3nc2n1Cc1ccco1	-6	-5	-2	8	4	-4
CCOC(=O)N[C@@H](Cc1cccnc1)C(=O)N1CCC[C@H]1C(=O)NC1CCCC1	0	1	0	-5	0	0
O=C(O)c1ccc(C(=O)c2ccc3c(c2)C(=O)N(CCO)C3=O)cc1	6	11	22*	-3	7	1
COC(=O)[C@]12C[C@H](CC(=O)NCCC(C)C)C(=O)N(Cc3cccc4ccccc34)C1=C[C@H](COCc1ccccc1)O[C@@H]2C	-7	2	0	-2	-1	-2
Cc1oc(-c2ccc(Cl)cc2)cc1-c1nn2c(-c3ccoc3C)nnc2s1	18	7	23*	29*	-6	0
O=S1(=O)c2ccc(N3CC[C@@H](O)C3)cc2O[C@H]2CCN1C2	-2	5	0	-4	3	4
COc1ccccc1-n1c(SCC(=O)NC(C)(C)C)nc(O)c(Cc2ccccc2)c1=O	-9	6	22*	0	3	-4
O=C1C(NC(=O)N2c3ccccc3C=Cc3ccccc32)CCCCN1Cc1ccc(Cl)cc1 (centres undefined)	-3	1	27*	-4	5	-7
CN1C(=O)c2cc(NC(=O)Nc3ccccc3)ccc2OC[C@H]2O[C@@H](CC(=O)NC3Cc4ccccc4C3)CC[C@@H]21	4	10	5	4	-9	-4
SMILES	TDP2 inh	MBD2 inh	UHRF1 binding	LEDGF integ inh	Tn7 DDE FP	DDE Tn6 FP inh
COc1ccc(OC)c(CN2CCC(C(=O)N(C)CCc3ccc(OC)c(OC)c3)CC2)c1	-1	4	1	-4	4	5
CCOC(=O)/C(=C\Nc1ccc(OCc2ccccc2)cc1)NC(=O)c1ccccc1	1	0	-5	1	-6	0
Cc1ccc(S(=O)(=O)N(CC(=O)NCCC2=CCCCC2)Cc2ccccc2)cc1	21	6	28*	6	-2	8
O=C1C(NC(=O)N2c3ccccc3C=Cc3ccccc32)CCCCN1Cc1cccc(Cl)c1 (centres undefined)	-11	1	-1	-4	-3	-4
CCCc1cc(=O)oc2cc(C)c(CN3CCCC3)c(O)c12	4	7	10	13*	-4	1
CN1[C@@H](Cc2ccccc2)COc2cc(F)ccc2S1(=O)=O	-14	2	3	2	-5	-3
Cc1cccc(NC(=O)Nc2nc3ncccn3c2-c2ccc(F)cc2)c1	5	-6	0	0	4	3
CCN(CCN(C)C)C(=O)C1CCN(S(=O)(=O)c2c(C)noc2/C=C/c2ccccc2F)CC1	12	2	0	-6	4	1
CCN(C(=O)COC(=O)c1cc([N+](=O)[O-])ccc1N1CCOCC1)C1CCCCC1	17	-4	26*	-3	8	10
Cc1ccc(NC(=O)c2ccc(S(=O)(=O)NCc3ccco3)cc2)nc1	1	4	-3	2	5	9
Clc1ccc(-c2nnc3sc(-c4ccc(Br)o4)nn23)cc1	-3	5	-1	3	-3	7
CCc1ccc(-c2cc(C)no2)cc1S(=O)(=O)Nc1ccccn1	4	3	1	-4	5	0
O=C(Nc1ccc(OCc2ccccc2)cc1)c1ccccc1	-5	6	65*	1	6	11
COc1cccc2c1C(=O)c1c(O)c3c(c(O)c1C2=O)C[C@@](O)(C(=O)CO)C[C@@H]3OC1CC(N)C(O)C(C)O1 (some centres undefined)	5	112*	95*	4	13	+
O=C(CCl)N1c2ccccc2Oc2ccc3ccccc3c21	6	-13	-12	6	16*	39*
COc1ccc(Cn2c(SCC(=O)NCc3ccco3)nc3ccsc3c2=O)cc1	-9	-4	5	21*	1	1
COc1ccc(NC(=O)CN(C)S(=O)(=O)c2ccc(Br)s2)cc1OC	-3	6	1	-2	0	7
CCOC(=O)C1CSCCS(=O)(=O)N1Cc1cccc(Cl)c1 (centres undefined)	6	3	15	6	-1	3
